# Results from different studies.
# Each line is one published result; the experiments were not run side by side.
# Target: Dual specificity protein kinase CLK3 (CLK3, Homo sapiens, UniProt P49761)
# Method: competition with immobilised ligand
SMILES,assay,setting,remaining binding
O=C(NCCCN1CCOCC1)c1ccc(Nc2ncc(Cl)c(-c3ccc(Cl)s3)n2)cc1,binding,1 µM,37%
O=C1CCc2cc(Nc3cc(OC4CCOCC4)c([N+](=O)[O-])cc3Cl)ccc2N1,cell-free assay,1 µM,100%
C=CC(=O)N1CCC(C(=O)NCC(=O)N2CCN(c3nc(-c4cnc(N)nc4C(F)F)nc(N4CCOCC4)n3)CC2)CC1,binding,1 µM,97%
CCN1CCN(Cc2ccc(C(=O)Nc3ccc(C)c(Oc4ccc5c(c4)CC(=O)N5)c3)cc2C(F)(F)F)CC1,binding,1 µM,100%
Nc1ncc2c(n1)-c1c([nH]c3ccc(C#CC4CC4)cc13)CCCC2,binding,1 µM,96%
COc1cc(Nc2nccc(-c3cnn4nc(OC)ccc34)n2)cc(C(F)(F)F)c1,binding,1 µM,92%
O=C(NCCCC1CCCCC1)c1ccc(CNC(=O)c2cnn(-c3ccccc3)c2C(F)(F)F)cc1,cell-free assay,0.1 µM,100%
O=C(c1ccc(Nc2nccc(-c3cc4ccccc4s3)n2)cc1)N1CCC(N2CCCC2)CC1,binding,1 µM,73%
O=S(=O)(NC1CCC(c2cc(F)ccc2F)(S(=O)(=O)c2ccc(Cl)cc2)CC1)C(F)(F)F (centres unmarked),cell-free assay,1 µM,86%
O=C(c1ccc(Nc2ncc(Cl)c(-c3ccc(Cl)s3)n2)cc1)N1CCC(N2CCCC2)CC1,binding,1 µM,15%
COc1cnc(Nc2cccc(S(N)(=O)=O)c2)nc1N1CCN(c2ccccc2)C(=O)C1,binding,1 µM,100%
CN(CCCC(F)(F)F)c1nccc(-c2cnn3ncccc23)n1,binding,1 µM,84%
O=C(Nc1c[nH]nc1C(=O)NC1CCNCC1)c1cc(F)cc(F)c1,binding,1 µM,100%
CCOC(=O)c1cc2cc(-c3cc(C(=O)NCc4ccc(C(=O)O)cc4)nn3C)ccc2[nH]1,cell-free assay,0.1 µM,83%
